# Efflux pump mplx – inhibitors of Candida antifungal efflux pumps expressed in yeast | 330,000 compounds, 0.44% hits | inhibition, % at 10 µM | S. cerevisiae Candida pump triplex, Nile Red efflux;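 active = plate passing quality check with inhibition over a set limit, or well fluorescence over plate mean plus 4 SD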;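 also: Nile Red retained in pooled yeast measured as flow cytometry median fluorescence; 0% = buffer negative control and 100% = Enniatin B positive control; higher means more Nile Red kept so more efflux inhibition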
# ASAP1 inh – ASAP1 ArfGAP inhibition | inhibition, % at 16.5 µM | Q9ULH1 | ASAP1-stimulated ARF1 GTP hydrolysis, GDP FP detection | 360,000 compounds, 0.19% hits | AID 624377; in the data active = inhibition above about 25%;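 also: 0% = vehicle with enzyme and substrate and 100% = no enzyme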
# Target sequence (Q9ULH1 325-724 limits assumed): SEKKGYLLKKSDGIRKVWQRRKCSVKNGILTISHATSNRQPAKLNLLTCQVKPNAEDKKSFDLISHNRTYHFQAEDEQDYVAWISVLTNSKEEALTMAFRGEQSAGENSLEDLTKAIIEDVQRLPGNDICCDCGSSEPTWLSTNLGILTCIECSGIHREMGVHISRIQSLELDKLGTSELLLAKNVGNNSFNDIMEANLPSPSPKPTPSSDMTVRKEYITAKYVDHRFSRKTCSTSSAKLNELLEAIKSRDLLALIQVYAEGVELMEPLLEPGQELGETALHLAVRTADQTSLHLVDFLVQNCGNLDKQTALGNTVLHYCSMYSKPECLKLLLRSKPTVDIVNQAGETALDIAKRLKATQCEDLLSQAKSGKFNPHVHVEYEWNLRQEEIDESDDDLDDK
# FGF22 binding – binders of recombinant human FGF22 by thermal shift | 340,000 compounds, 1.5% hits | SYPRO orange fluorescence; percent of sucrose octasulfate shift, DMSO zero | Q9HCT0 | activity (Tm shift, normalised), % at 9.99 µM;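 active = mean Tm shift, scaled 0 neutral to 100 positive control, at about 1.3% or above, every replicate too, limit read from the data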
# Rtt109 Vps75 – inhibitors of Candida albicans Rtt109/Vps75 histone acetyltransferase; inhibition, % at 34.9 µM; 330,000 compounds, 0.16% hits; purified Rtt109/Vps75, ThioGlo CoA-SH fluorescence, 4 h; Q5AAJ8;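 active = inhibition of at least 50% in every replicate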
# ARFGAP1 inhibitor – inhibits rat ARF GTPase activating protein 1. Arfgap1-stimulated ARF1 GTP hydrolysis, GDP FP detection. inhibition, % at 16.5 µM. 360,000 compounds, 0.26% hits;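 active = inhibition above a per-plate limit, mean inhibition of low control wells plus 3 SD, cut at about 25% in these data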;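 also: 0% = DMSO wells with enzyme and 100% = wells lacking Arfgap1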
#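 Material: rat Arfgap1 catalytic domain, aa 1-136; also added: human ARF1(Δ1-17)-GTP substrate; compound dosing: one concentration, 16.5 µM, DMSO 1.26%; incubation: GTP hydrolysis reaction 2 h at 25 °C; measured by: Tracer-displacement fluorescence polarization with EDTA stop, 620/688 nm; evaluation: % inhibition from polarization; repeats: one replicate per compound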
# The depositor's hits bear a star; x = no result given; ! = not active in a repeat. Sampled rows, rich in hits. Any-hit rate of the full collection: about 1.9%.
SMILES,Efflux pump mplx,ASAP1 inh,FGF22 binding,Rtt109 Vps75,ARFGAP1 inhibitor
CCOc1ccccc1N1C(=O)CC(Sc2n[nH]c(-c3ccccc3)n2)C1=O (configuration not stated),0.0,3.0,44.3*,8.9,-10.9
NS(=O)(=O)c1ccc(NC(=S)NCCc2ccccc2)cc1,0.3,12.6,2.2*,5.7,12.6
C[C@H](CO)N1C[C@H](C)[C@@H](CN(C)Cc2ccc(C(F)(F)F)cc2)Oc2ccc(NS(=O)(=O)c3cn(C)cn3)cc2C1=O,x,x,-0.1,x,x
O=C(c1ccc(Cl)c(F)c1F)N1CCOCC1,0.0,4.2,x,3.1,-0.9
COc1ccc(NC(=O)N(C)C[C@H]2Oc3c(NC(=O)NC4CCCCC4)cccc3C(=O)N([C@@H](C)CO)C[C@@H]2C)cc1,x,x,0.0,x,x
Cc1ccc(Nc2nc(N)c(C#N)c(CC#N)c2C#N)cc1,-0.1,-6.0,44.0*,4.3,-4.5
O=C(NN1C(=O)/C(=C/C=C/c2ccccc2)SC1=S)c1ccncc1,0.1,3.2,1.0,-0.6,5.1
CCN(C(=O)CSc1nc2nc(C)cc(C)n2n1)C1CCS(=O)(=O)C1 (configuration not stated),0.1,-8.0,0.1,2.5,3.6
CCCc1c(C(=O)N/N=C(\C)c2ccc(CC(C)C)cc2)nnn1-c1nonc1N,x,-1.7,43.6*,x,-5.1
O=C(c1c(O)cc(O)cc1O)C1c2c(cc(O)c3c2O[C@H](c2ccc(O)cc2)[C@@H](O)C3)OC1c1ccc(O)cc1 (some centres not stated),-0.2,13.7,1.5*,7.9,20.3
CCOC(=O)c1sc(NC(=O)C2CCC2)cc1C,-0.1,3.5,43.3*,2.1,-6.8
Nc1ncnc(Nc2c(F)cccc2F)n1,-0.3,11.2,0.1,0.5,-3.3
COC(=O)c1ccc(N)c(CS(=O)(=O)c2ccc(Cl)cc2)c1,0.2,0.6,-0.1,5.8,-1.1
Cn1nnnc1SCC(=O)Nc1ncc(Cl)cc1Cl,-0.2,-10.1,0.1,-8.6,6.5
COc1cc(C(=O)Nc2cccc(C)n2)ccc1OCC(=O)N1CCOCC1,0.3,-13.2,0.1,15.5,-7.4
CC(c1ccccc1)n1c(SCC(=O)N2CC(=O)Nc3ccccc32)nc2ccccc2c1=O (configuration not stated),0.2,12.3,x,-2.8,5.4
CCCCN1C(=O)C(CC(=O)NCC2CCCCC2)CC(C(=O)N(CC)CC)=C1C (configuration not stated),x,3.9,-0.1,x,-6.3
COc1cc(/C=N/NC(=O)c2cccc([N+](=O)[O-])c2)ccc1OC(=O)c1ccco1,0.1,1.9,42.9*,-5.7,4.7
Cc1ccc(-c2cc(C(=O)OCC(=O)N(C)C3CCS(=O)(=O)C3)c3ccccc3n2)o1 (configuration not stated),0.0,-0.4,43.2*,-12.2,15.5
COC(=O)C1=C(C)NC(=O)NC1c1ccco1 (configuration not stated),0.0,-4.0,43.4*,-1.5,9.0
CN(C)S(=O)(=O)c1ccc2c(c1)C(=NO)c1cc(S(=O)(=O)N(C)C)ccc1-2,0.0,-11.3,-0.1,1.6,3.8
Cc1ccccc1OCC1CNC(=O)O1 (configuration not stated),-0.1,6.9,43.1*,4.2,2.9
Cc1ccc(C(=O)Nc2cccc(-c3cnc4ccccc4n3)c2)cc1,-0.2,3.6,x,4.6,4.0
CCOC(=O)c1sc(NC(C)=O)cc1C,-0.1,7.7,0.1,-4.6,-1.0
O=C(Nc1ccc2sccc2c1)c1cccc(N2C(=O)CCC2=O)c1,0.0,2.5,43.3*,-4.6,-15.4
SMILES,Efflux pump mplx,ASAP1 inh,FGF22 binding,Rtt109 Vps75,ARFGAP1 inhibitor
CC[n+]1c(/C=C/c2c[nH]c3ccccc23)ccc2cc(C)ccc21,x,-11.0,0.3,84.1*,1.4
O=C(O)CCn1ncc2ccccc2c1=O,0.3,4.2,43.4*,-4.3,-3.3
Fc1ccc(-c2nnc3ccccn23)cc1,x,-2.6,43.2*,1.9,1.1
CCc1nnc(NC(=O)CSc2nnc(C3CCCCC3)n2-c2cccc(Cl)c2)s1,0.3,2.7,x,59.2*,12.1
Cn1cccc1CC(=O)NNC(=O)Nc1ccc(Cl)cc1,0.0,-1.4,44.4*,5.8,2.3
NC(=O)C1CCN(C(=O)c2cc3c(s2)CCCC3)CC1,-0.1,3.5,43.1*,-3.8,-11.2
